# Assay results from ChEMBL document CHEMBL1138293, “Novel peptide inhibitors of human secretory phospholipase A2 with antiinflammatory activity: solution structure and molecular modeling” (J Med Chem, 2007).
# The source made the active and inactive calls. The calls are words filed in the database; no cut-off is given here.
# How the values were obtained:
# [1] = Inhibition of human recombinant synovial PLA2
# Outline: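 Purified human synovial type IIA sPLA2 (0.85 pmol) was preincubated with peptide (1-250 range) and then reacted with [3H]arachidonate-labeled E. coli membranes in 100 mM Tris-HCl, 25 mM CaCl2, pH 7.5. Released [3H]arachidonate was counted by liquid scintillation, in triplicate. IC50 (mean ± SD) was obtained from sigmoid curves by nonlinear regression of % inhibition versus buffer-only control.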
# [2] = species: Homo sapiens; assay: Inhibition of human recombinant synovial PLA2 by at 5 uM
# Outline: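 Single peptide concentration of 5 µM against purified human synovial type IIA sPLA2 (0.85 pmol), with [3H]arachidonate-labeled E. coli membranes as substrate in 100 mM Tris-HCl, 25 mM CaCl2, pH 7.5. Released label was counted by liquid scintillation, in triplicate. Results are % inhibition relative to enzyme preincubated with buffer alone; groups were compared by one-way ANOVA with Dunnett's test.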
# [3] = species: Homo sapiens; assay: Inhibition of IL-1-beta-induced MMP9 levels in human RASFs after 1 hr by ELISA; type: functional
# Outline: (§1)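 Primary synovial fibroblasts from three RA knee-replacement patients, passages 3-8, grown to confluence and serum-starved 16 h. Cells were preincubated 1 h at 37 °C with 5 µM peptide or vehicle (0.1% DMSO final), then given hrIL-1β 10 ng/mL for 24 h. Supernatants were stored at -20 °C, and type IIA sPLA2 or MMP-1/-2/-9 was measured by ELISA in triplicate.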
# [4] = species: Homo sapiens; assay: Effect on IL-1-beta-stimulated TIMP2 production in human RASFs; type: functional
# [5] = species: Homo sapiens; assay: Inhibition of IL-1-beta-induced sPLA2 production in human RASFs at 5 uM by ELISA; type: functional; outline: as §1
# [6] = species: Homo sapiens; assay: Inhibition of IL-1-beta-induced MMP1 levels in human RASFs after 1 hr by ELISA; type: functional; outline: as §1
# [7] = species: Homo sapiens; assay: Inhibition of IL-1-beta-induced MMP2 levels in human RASFs after 1 hr by ELISA; type: functional; outline: as §1
# [8] = Toxicity against human RASF at 1 to 10 uM after 24 hrs
# Outline: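 Primary RA synovial fibroblasts (passages 3-8) were exposed to peptide at 1, 5 and 10 µM for 24 h. Viability was read by the XTT cell proliferation assay.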
# [9] = species: Homo sapiens; assay: Inhibition of IL-1-beta-induced MMP9 gene expression in human RASFs by QRT-PCR; type: functional
# Outline: (§2)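 Primary synovial fibroblasts from three RA patients (passages 3-8), grown to confluence in DMEM/10% FBS and serum-starved 16 h. Preincubated 1 h with 5 µM peptide or vehicle (0.1% DMSO final), then stimulated 24 h with hrIL-1β 10 ng/mL. Cells from 3 flasks pooled per group, total RNA isolated and DNase-treated, then transcripts quantified by qRT-PCR. Unstimulated cells served as controls.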
# [10] = species: Homo sapiens; assay: Inhibition of IL-1-beta-induced MMP2 gene expression in human RASFs by QRT-PCR; type: functional; outline: as §2
# [11] = species: Oryctolagus cuniculus; assay: Inhibition of IL-1-beta-induced TIMPs gene expression in rabbit HIG82 cells by QRT-PCR; type: functional, cell-based
# Outline: (§3)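 Rabbit HIG-82 fibroblast-like synoviocytes were grown in Ham's F-12/10% FBS to 80% confluence. They were serum-starved 2 h with or without 5 µM peptide; controls got medium or vehicle (0.1% DMSO). Cells were then stimulated 24 h with rhIL-1β 5 ng/mL, washed in cold PBS, RNA extracted, and transcripts measured by qRT-PCR.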
# [12] = species: Homo sapiens; assay: Inhibition of IL-1-beta-induced sPLA2 gene expression in human RASFs by QRT-PCR; type: functional; outline: as §2
# [13] = species: Homo sapiens; assay: Inhibition of IL-1-beta-induced MMP1 gene expression in human RASFs by QRT-PCR; type: functional; outline: as §2
# [14] = species: Homo sapiens; assay: Inhibition of IL-1-beta-induced sPLA2 production in human RASFs by ELISA; type: functional
# Outline: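 RA synovial fibroblasts (passages 3-8, serum-starved 16 h) were preincubated 1 h at 37 °C with peptide (1, 2.5, 5 or 10 µM) or vehicle (0.1% DMSO final), then cultured a further 24 h with or without IL-1β 10 ng/mL. Supernatant sPLA2-IIA was measured by EIA in triplicate; mean ± SD from a representative of three RASF lines.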
# [15] = species: Homo sapiens; assay: Inhibition of IL-1-beta-induced TIMPs gene expression in human RASFs by QRT-PCR; type: functional; outline: as §2
# [16] = species: Oryctolagus cuniculus; assay: Inhibition of IL-1-beta-induced MMP1 gene expression in rabbit HIG82 cells by QRT-PCR; type: functional, cell-based; outline: as §3
# [17] = species: Oryctolagus cuniculus; assay: Inhibition of IL-1-beta-induced MMP9 gene expression in rabbit HIG82 cells by QRT-PCR; type: functional, cell-based; outline: as §3
# [18] = species: Oryctolagus cuniculus; assay: Inhibition of IL-1-beta-induced MMP2 gene expression in rabbit HIG82 cells by QRT-PCR; type: functional, cell-based; outline: as §3
# [19] = species: Oryctolagus cuniculus; assay: Inhibition of IL-1-beta-induced sPLA2 gene expression in rabbit HIG82 cells by QRT-PCR; type: functional, cell-based; outline: as §3
Compound,IC50 [1] [µM],inhibition [2] [%],further results
CC[C@H](C)[C@@H](NC(=O)[C@@H](N)CC(=O)O)C(=O)N[C@@H](Cc1cnc[nH]1)C(=O)N[C@H](C(=O)N[C@@H](Cc1c[nH]c2ccccc12)C(=O)N[C@@H](CC(=O)O)C(=O)NCC(=O)N[C@H](C(=O)O)C(C)C)C(C)C,5.75,45.9,
CC[C@H](C)[C@@H](NC(=O)[C@H](CC(=O)O)NC(=O)[C@@H](NC(=O)[C@@H](N)CCCNC(=N)N)C(C)C)C(=O)N[C@@H](Cc1cnc[nH]1)C(=O)N[C@H](C(=O)N[C@@H](Cc1c[nH]c2ccccc12)C(=O)N[C@@H](CC(=O)O)C(=O)NCC(=O)N[C@H](C(=O)O)C(C)C)C(C)C,3.67,59.5,
CC[C@H](C)[C@@H](NC(=O)[C@H](CC(=O)O)NC(=O)[C@@H](N)C(C)C)C(=O)N[C@@H](Cc1cnc[nH]1)C(=O)N[C@H](C(=O)N[C@@H](Cc1c[nH]c2ccccc12)C(=O)N[C@@H](CC(=O)O)C(=O)NCC(=O)N[C@H](C(=O)O)C(C)C)C(C)C,3.8,56.4,
CC[C@H](C)[C@@H](NC(=O)[C@H](CC(=O)O)NC(=O)[C@@H](NC(=O)[C@H](CCCNC(=N)N)NC(=O)CN)C(C)C)C(=O)N[C@@H](Cc1cnc[nH]1)C(=O)N[C@H](C(=O)N[C@@H](Cc1c[nH]c2ccccc12)C(=O)N[C@@H](CC(=O)O)C(=O)NCC(=O)N[C@H](C(=O)O)C(C)C)C(C)C,,14.2,
CCc1c(C(=O)C(N)=O)c2c(OCC(=O)O)cccc2n1Cc1ccccc1 [VARESPLADIB],,,Activity [3]: Active; Activity [4]: inactive; Activity [5]: Active; Activity [6]: Active; Activity [7]: Active; Activity [8]: Non-toxic
H-IHVWDGV-OH,6.21,35.4,
H-LGRVDIHVWDGV-OH,,34.2,
H-LGRVDIHVWDGVY-OH,5.95,48.7,
H-LGRVDIHVWDGVYI-OH,5.8,49.7,
H-LGRVDIHVWDGVYIR-OH,5.75,51,
H-LGRVDIHVWDGVYIRG-OH,5.6,52.4,
H-LGRVDIHVWDGVYIRGR-OH,5.3,55.6,
H-VDIHVWAGV-OH,5.45,48.5,
H-VDIHVWDGVVDIHVWDGV-OH,1.19,74.5,Activity [9]: Active; Activity [10]: Active; Activity [3]: Active; Activity [11]: inactive; Activity [12]: Active; Activity [13]: Active; Activity [14]: Dose-dependent effect; Activity [4]: inactive; Activity [5]: Active; Activity [15]: inactive; Activity [16]: Active; Activity [6]: Active; Activity [7]: Active; Activity [17]: Active; Activity [18]: Active; Activity [19]: Active; Activity [8]: Non-toxic
H-VDIHVWEGV-OH,4.95,57.6,
H-VDIHVWSGV-OH,5.25,52.5,
